According to ChEMBL document CHEMBL1124785, “Synthesis, metabolism, and pharmacological activity of 3 alpha-hydroxy steroids which potentiate GABA-receptor-mediated chloride ion uptake in rat cerebral cortical synaptoneurosomes” (1990):

Experiments:
Rattus norvegicus [1] = species on record: Rattus norvegicus; assay: Effect on the potentiation of muscimol-stimulated 36Cl- uptake in rat brain synaptoneurosomes; assay type: functional
In short: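 Cerebral cortex synaptoneurosomes from adult male Sprague-Dawley rats (180-200 g), homogenized in Tris-Hepes buffer pH 7.4 with salts and glucose, filtered and washed. Tubes held 1 mg protein. Steroid plus 3 μM muscimol preincubated 10 min at 30 °C, then 0.5 µCi 36Cl- added. Uptake stopped after 5 s with ice-cold picrotoxin buffer and filtered. Counted by scintillation, in quadruplicate; increase measured over muscimol alone.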

Rattus norvegicus [2] = species on record: Rattus norvegicus; assay: Percent of total tritium in extracts of rat brain; assay type: functional
In short: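 Groups of four adult male Sprague-Dawley rats (240-260 g) received 100 μCi 3H-steroid in ethanol-saline by tail vein and were killed after 20 min. Brain was homogenized in chloroform/methanol (2:1) and the extract separated by HPLC (75% aqueous methanol) alongside unlabeled internal standards read at 280 nm. Fraction radioactivity was expressed as % of total brain tritium; means ± SE.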

Rattus norvegicus [3] = assay: The recovery of radioactivity 20 min after administration of [3H]- labeled steroids to rat brain; assay type: functional, organism-based
In short: (§1)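 Adult male Sprague-Dawley rats (240-260 g), four per group, were given 100 μCi tritiated steroid by tail vein in ethanol-saline. Blood and brain were collected 20 min later and aliquots counted for radioactivity (dpm/mL plasma, dpm/g brain). The brain/plasma ratio was also taken; means ± SE.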

Rattus norvegicus [4] = assay: The recovery of radioactivity 20 min after administration of [3H]- labeled steroids to rat plasma; assay type: functional, organism-based; in short: as §1

Structure (SMILES) | Potentiation (Rattus norvegicus [1]) [nM/mg] | further results
CC(=O)[C@@H]1CC[C@H]2[C@@H]3CC[C@H]4C[C@H](O)CC[C@]4(C)[C@H]3CC[C@]12C | 1.12 | –
CC(=O)[C@H]1CCC2C3CC[C@H]4C[C@H](O)CC[C@]4(C)C3=CC[C@@]21C (some centres undefined) | 1.23 | –
C[C@]12CC[C@@H](O)C[C@@H]1CC[C@@H]1[C@@H]2CC[C@]2(C)[C@H](C#N)CC[C@@H]12 | -2.1 | –
C[C@]12CC[C@@H](O)C[C@H]1CC[C@@H]1[C@@H]2CC[C@]2(C)[C@@H](C(=O)CO)CC[C@@H]12 | 7.7 | –
CC1([C@H]2CC[C@H]3[C@@H]4CC[C@@H]5C[C@H](O)CC[C@]5(C)[C@H]4CC[C@]23C)OCCO1 | -0.96 | –
CC(=O)[C@H]1CC[C@H]2[C@@H]3CCC4=C[C@H](O)CC[C@]4(C)[C@H]3CC[C@]12C | 10.4 | –
C[C@]12CCC(=O)C[C@@H]1CC[C@@H]1[C@@H]2CC[C@]2(C)C(C(=O)CO)CC[C@@H]12 (some centres undefined) | -1.95 | Total tritium (Rattus norvegicus [2]): 46.1%
CC(=O)OCC(=O)[C@H]1CC[C@H]2[C@@H]3CC[C@@H]4C[C@H](O)CC[C@]4(C)[C@H]3CC[C@]12C | 10.3 | –
C[C@]12CC[C@@H](O)C[C@@H]1CC[C@@H]1[C@@H]2CC[C@]2(C)/C(=N\O)CC[C@@H]12 | -1.91 | –
C[C@]12CC[C@@H](O)C[C@@H]1CC[C@@H]1[C@@H]2CC[C@]2(C)[C@@H](C(=O)CO)CC[C@@H]12 | 13.1 | Total tritium (Rattus norvegicus [2]): 48.1%; Recovery (Rattus norvegicus [3]): 212000 dpm ml-1; Recovery (Rattus norvegicus [4]): 316000 dpm ml-1
CC(=O)[C@H]1CC[C@H]2[C@@H]3CC[C@@H]4C[C@H](O)CC[C@]4(C)[C@H]3[C@H](O)C[C@]12C | 0.98 | –
C[C@]12CC[C@@H](O)C[C@H]1CC[C@@H]1[C@@H]2CC[C@]2(C)C(=O)CC[C@@H]12 [ETIOCHOLANOLONE] | 4.9 | –
C[C@]12CC=C3C(CC[C@H]4C[C@H](O)CC[C@]34C)C1CC[C@@H]2C(=O)CO (some centres undefined) | 1.4 | –
CC(=O)[C@H]1CC[C@H]2[C@@H]3CC[C@H]4C[C@H](O)CC[C@]4(C)[C@H]3CC[C@]12C [BREXANOLONE] | 10.9 | Total tritium (Rattus norvegicus [2]): 50.4%; Recovery (Rattus norvegicus [3]): 342000 dpm ml-1; Recovery (Rattus norvegicus [4]): 176000 dpm ml-1
CC(=O)[C@H]1CC[C@H]2[C@@H]3CCC4=CC(=O)CC[C@]4(C)[C@H]3CC[C@]12C [PROGESTERONE] | -1.8 | –
CC(=O)O[C@@H]1CC[C@@]2(C)[C@@H](CC[C@@H]3[C@@H]2CC[C@]2(C)[C@@H](C(=O)CO)CC[C@@H]32)C1 | 0.48 | –

Structure (SMILES) | Potentiation (Rattus norvegicus [1]) [nM/mg] | further results
C[C@H](O)[C@H]1CC[C@H]2[C@@H]3CC[C@H]4C[C@H](O)CC[C@]4(C)[C@H]3CC[C@]12C | 1.97 | –
CC(=O)[C@H]1CCC2C3CCC4=C[C@@H](O)CC[C@]4(C)C3CC[C@@]21C (some centres undefined) | 1.43 | –
C[C@]12CC[C@@H](O)C[C@@H]1CC[C@@H]1[C@@H]2CC[C@]2(C)[C@@H](C#N)CC[C@@H]12 | 13 | –
CC(=O)C1CC[C@H]2[C@@H]3CC[C@H]4C/C(=N\O)CCC4(C)[C@H]3CCC12C (some centres undefined) | -3.26 | –
CC(=O)[C@H]1CC[C@H]2[C@@H]3CC[C@@H]4C[C@H](O)CC[C@]4(C)[C@H]3C[C@H](O)[C@]12C | -2.58 | –
CC1([C@H]2CC[C@H]3[C@@H]4CC[C@H]5C[C@H](O)CC[C@]5(C)[C@H]4CC[C@]23C)OCCO1 | 0.16 | –
CC(=O)OCC(=O)[C@H]1CC[C@H]2[C@@H]3CC[C@H]4C[C@H](O)CC[C@]4(C)[C@H]3CC[C@]12C | 12.2 | –
CC(=O)C1CC[C@H]2[C@@H]3CC[C@H]4CC(=O)CC[C@]4(C)[C@H]3CC[C@]12C (some centres undefined) | 2.63 | Total tritium (Rattus norvegicus [2]): 40.6%
C[C@]12CC[C@@H](O)C[C@@H]1CC[C@@H]1[C@@H]2CC[C@]2(C)[C@@H](C(=O)COS(C)(=O)=O)CC[C@@H]12 | 7.9 | –
CC(=O)OCC(=O)[C@H]1CCC2C3CC[C@H]4C[C@H](O)CC[C@]4(C)C3=CC[C@@]21C (some centres undefined) | 0.34 | –
CC(=O)OCC(=O)[C@H]1CC[C@H]2[C@@H]3CC[C@H]4C[C@H](OC(C)=O)CC[C@]4(C)[C@H]3CC[C@]12C | 1.37 | –
C[C@]12CC[C@@H](O)C[C@@H]1CC[C@@H]1[C@@H]2CC[C@]2(C)C(=O)CC[C@@H]12 [ANDROSTERONE] | 7 | –
COC(=O)[C@H]1CC[C@H]2[C@@H]3CC[C@H]4C[C@H](O)CC[C@]4(C)[C@H]3CC[C@]12C | 3.6 | –
CC(=O)[C@H]1CC[C@H]2[C@@H]3CC[C@H]4C[C@H](O)CC[C@]4(C)[C@H]3[C@H](O)C[C@]12C | 0.7 | –
CC(=O)O[C@@H]1CC[C@@]2(C)[C@@H](CC[C@@H]3[C@@H]2CC[C@]2(C)[C@@H](C(C)=O)CC[C@@H]32)C1 | 2.57 | –
